Data on five molecules can be found in ChEMBL document CHEMBL4002622, “A tetramic acid derivative with protein tyrosine phosphatase 1B inhibitory activity and a new nortriterpene glycoside from the Indonesian marine sponge Petrosia sp” (Bioorg Med Chem Lett, 2017).

The target in assay [1] is T1, Tyrosine-protein phosphatase non-receptor type 1 (Homo sapiens, UniProt P18031).
T1 sequence (P18031 whole entry): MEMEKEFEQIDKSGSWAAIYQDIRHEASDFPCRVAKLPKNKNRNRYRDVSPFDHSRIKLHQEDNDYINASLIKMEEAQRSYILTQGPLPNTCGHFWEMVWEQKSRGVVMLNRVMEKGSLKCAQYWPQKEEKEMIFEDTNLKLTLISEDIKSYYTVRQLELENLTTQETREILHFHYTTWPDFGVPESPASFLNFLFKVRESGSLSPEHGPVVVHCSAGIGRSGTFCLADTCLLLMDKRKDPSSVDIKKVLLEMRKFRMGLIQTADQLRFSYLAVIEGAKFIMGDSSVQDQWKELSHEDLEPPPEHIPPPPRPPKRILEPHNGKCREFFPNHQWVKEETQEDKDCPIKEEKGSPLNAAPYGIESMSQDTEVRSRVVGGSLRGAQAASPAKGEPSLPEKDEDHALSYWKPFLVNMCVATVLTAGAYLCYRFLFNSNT
In words: Inhibition of PTP1B (unknown origin) using pNPP as substrate preincubated for 10 mins followed by substrate addition measured after 30 mins. Summed up: (§1)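 Enzyme (0.5 μg/mL stock) in 50 mM citrate pH 6.0, 0.1 M NaCl, 1 mM DTT, 1 mM EDTA; sample added in CH3OH, preincubated 10 min at 37 °C. pNPP (4.0 mM stock) started reaction, 30 min at 37 °C, stopped with 10 M NaOH; p-nitrophenol read at 405 nm. Inhibition (%) = [1 − (sample − blank)/(control − blank)] × 100; oleanolic acid positive control.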

Another assay deals with A549. Kind of assay: Cytotoxicity against human A549 cells assessed as decrease in cell viability after 72 hrs by WST1 assay. Type of assay: functional, cell-based. In short, it runs like this:
(§2)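 Seeded 1×10^4 cells per well, cultured overnight, then exposed to compound for 72 h; controls got 0.1% EtOH. Medium with WST-1 (0.5 mM WST-1, 0.02 mM 1-PMS) added, 60 min at 37 °C, absorbance 438 nm (reference 620 nm). Viability = treated absorbance/control absorbance × 100 (%).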

Another assay concerns Huh-7. In words: Cytotoxicity against human HuH7 cells assessed as decrease in cell viability after 72 hrs by WST1 assay. Type of assay: functional, cell-based. Summed up: as §2
(Tetrazolium dyes change colour on reduction, which living cells bring about.)

The target of assay [2] is T2, Tyrosine-protein phosphatase non-receptor type 1 (Homo sapiens) (UniProt P18031).
T2 sequence (whole entry): T1 sequence (P18031 whole entry)
In words: Inhibition of PTP1B (unknown origin) at 15.2 to 16 uM using pNPP as substrate preincubated for 10 mins followed by substrate addition measured after 30 mins. In short, it runs like this: as §1

Calls of active or inactive are those of the source. No cut-off for these calls is given here.

For orientation: IC50 means the midpoint of a concentration-inhibition curve. Read a low IC50 as inhibition by little substance. In the case of `CCCCCCCC(C)CCC/C(O)=C1\C(=O)C(C)N(C)C1=O` (stereo not drawn) [MELOPHLIN C], it took 14.6 µM to reach half-maximal inhibition in assay [1] (IC50).

With `CC(=O)N[C@H]1[C@H](O[C@@H]2CO[C@@H](O[C@H]3CC[C@@]4(C)[C@@H](CCC5=C6[C@@H](O)C[C@H]([C@H](C)CC(=O)C=C(C)C)[C@@]6(C)CC[C@@]54O)C3(C)C)[C@H](O[C@@H]3O[C@H](CO[C@@H]4O[C@H](CO)[C@@H](O)[C@H](O)[C@H]4O[C@@H]4O[C@H](CO)[C@@H](O)[C@H](O)[C@H]4O)[C@@H](O)[C@H](O)[C@H]3NC(C)=O)[C@H]2O)O[C@H](CO)[C@H](O)[C@@H]1O`, the result in the assay with A549 and in the assay on Huh-7 was inactive. In addition, the inhibition result in assay [2] was “inactive”.

As for `CC(=O)N[C@H]1[C@H](O[C@@H]2CO[C@@H](O[C@H]3CC[C@]4(C)C5=C(CC[C@H]4C3(C)C)[C@@H]3CC[C@H]([C@H](C)CC(=O)C=C(C)C)[C@@]3(C)CC5)[C@H](O[C@@H]3O[C@H](CO[C@@H]4O[C@H](CO)[C@@H](O)[C@H](O)[C@H]4O[C@@H]4O[C@H](CO)[C@@H](O)[C@H](O)[C@H]4O)[C@@H](O)[C@H](O)[C@H]3NC(C)=O)[C@H]2O)O[C@H](CO)[C@H](O)[C@@H]1O`, the result in the assay with A549 and with Huh-7 was inactive. Further, the inhibition entry in assay [2] was “inactive”.

In the case of `CC(=O)C[C@@H](C)[C@H]1CC[C@H]2C3=C(CC[C@]12C)[C@@]1(C)CC[C@H](O[C@@H]2OC[C@@H](O[C@@H]4O[C@H](CO)[C@H](O)[C@H](O)[C@H]4NC(C)=O)[C@H](O)[C@H]2O[C@@H]2O[C@H](CO[C@@H]4O[C@H](CO)[C@@H](O)[C@H](O)[C@H]4O[C@@H]4O[C@H](CO)[C@@H](O)[C@H](O)[C@H]4O)[C@@H](O)[C@H](O)[C@H]2NC(C)=O)C(C)(C)[C@@H]1CC3`, the result with A549 and in the assay on Huh-7 was inactive. In addition, in assay [2], the inhibition result was “inactive”.

In the case of `CC(=O)N[C@H]1[C@H](O[C@@H]2CO[C@@H](O[C@H]3CC[C@]4(C)C5=C(CC[C@H]4C3(C)C)[C@@H]3CC[C@H]([C@H](C)CC(=O)CC(C)(C)O)[C@@]3(C)CC5)[C@H](O[C@@H]3O[C@H](CO[C@@H]4O[C@H](CO)[C@@H](O)[C@H](O)[C@H]4O[C@@H]4O[C@H](CO)[C@@H](O)[C@H](O)[C@H]4O)[C@@H](O)[C@H](O)[C@H]3NC(C)=O)[C@H]2O)O[C@H](CO)[C@H](O)[C@@H]1O`, the result in the assay with A549 and in the assay with Huh-7 was inactive. Besides, the inhibition result in assay [2] is “inactive”.
